Test [1] deals with T1, Protein cereblon/Indoleamine 2,3-dioxygenase 1 (Homo sapiens, UniProt P14902+Q96SW2). The test is described as follows: PROTAC activity at CRBN/N-terminal HiBiT-tagged IDO1 (unknown origin) transfected in human U87 cells assessed as induction of IDO1 degradation by measuring maximum efficacy pretreated with IFN-gamma for 24 hrs followed by compound addition and measured after 24 hrs by Nano-Glo HiBiT assay relative to control. It counts as cell-based. In outline: (§1)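 U87 cells carrying HiBiT knocked in by CRISPR/Cas9 at the IDO1 N-terminus, treated for 24 h. Degradation read as loss of luminescence. DC50 fitted from the lowest concentration up to maximal degradation, excluding hook-effect points; triplicate mean ± SD.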
Background: HiBiT is a short tag that completes a luciferase, so light tracks the accessible tagged protein.
Target sequence in this assay (P14902 whole entry, looked up): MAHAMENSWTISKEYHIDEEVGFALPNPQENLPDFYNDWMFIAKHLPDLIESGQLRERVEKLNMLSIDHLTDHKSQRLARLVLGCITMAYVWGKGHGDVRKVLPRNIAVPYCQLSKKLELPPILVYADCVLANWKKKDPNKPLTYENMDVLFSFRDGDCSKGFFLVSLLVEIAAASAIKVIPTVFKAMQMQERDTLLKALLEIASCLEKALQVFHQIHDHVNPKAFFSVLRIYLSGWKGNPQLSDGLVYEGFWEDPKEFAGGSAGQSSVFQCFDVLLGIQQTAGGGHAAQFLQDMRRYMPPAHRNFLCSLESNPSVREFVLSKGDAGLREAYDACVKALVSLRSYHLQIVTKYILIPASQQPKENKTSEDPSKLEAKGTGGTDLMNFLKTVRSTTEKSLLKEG
Target sequence in this assay (Q96SW2 whole entry, looked up): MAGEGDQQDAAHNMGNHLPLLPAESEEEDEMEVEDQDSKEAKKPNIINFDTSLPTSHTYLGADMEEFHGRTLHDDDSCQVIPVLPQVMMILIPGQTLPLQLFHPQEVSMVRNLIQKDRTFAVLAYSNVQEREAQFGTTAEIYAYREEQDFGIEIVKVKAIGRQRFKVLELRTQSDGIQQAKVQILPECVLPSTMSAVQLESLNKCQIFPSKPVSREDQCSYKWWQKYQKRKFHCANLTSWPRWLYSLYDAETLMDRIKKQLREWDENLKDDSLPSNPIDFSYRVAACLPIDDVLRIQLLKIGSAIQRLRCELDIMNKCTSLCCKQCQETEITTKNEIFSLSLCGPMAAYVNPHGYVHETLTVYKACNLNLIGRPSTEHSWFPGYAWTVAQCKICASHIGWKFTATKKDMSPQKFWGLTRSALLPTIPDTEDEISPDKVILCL

The target of test [2] is T1, Protein cereblon/Indoleamine 2,3-dioxygenase 1. The test is described as follows: PROTAC activity at CRBN/N-terminal HiBiT-tagged IDO1 (unknown origin) transfected in human U87 cells assessed as induction of IDO1 degradation pretreated with IFN-gamma for 24 hrs followed by compound addition and measured after 24 hrs by Nano-Glo HiBiT assay. It counts as cell-based. An outline of the steps: as §1
Target sequence in this assay (P14902 whole entry): as the sequence (P14902 whole entry, looked up) above
Target sequence in this assay (Q96SW2 whole entry): as the sequence (Q96SW2 whole entry, looked up) above

What is called Emax is the maximal effect, on the per cent scale that the assay sets. A word on the DC50: it is the concentration giving 50% degradation. Take `C[C@@H](C(=O)Nc1ccc(Cl)c(OC2CCN(C(=O)CCOCCN3CCN(c4ccc5c(c4)C(=O)N(C4CCC(=O)NC4=O)C5=O)CC3)CC2)c1)[C@H]1CC[C@@H](c2ccnc3ccc(F)cc32)CC1` (stereo partly drawn): the Emax in test [1] is less than 10%. Moreover, the DC50 in test [2] is more than 10 µM.
In the case of `C[C@@H](C(=O)Nc1ccc(OC2CCN(C(=O)CCOCCN3CCN(c4ccc5c(c4)C(=O)N(C4CCC(=O)NC4=O)C5=O)CC3)CC2)cc1)[C@H]1CC[C@@H](c2ccnc3ccc(F)cc32)CC1` (stereo partly drawn), the Emax in test [1] was less than 10%. The 50% degradation concentration (DC50) in test [2] is more than 10 µM.
As for `C[C@@H](C(=O)Nc1cccc(OC2CCN(C(=O)CCN3CCN(c4ccc5c(c4)C(=O)N(C4CCC(=O)NC4=O)C5=O)CC3)CC2)c1)[C@H]1CC[C@@H](c2ccnc3ccc(F)cc32)CC1` (stereo partly drawn), in test [1], the Emax was less than 10%. The DC50 in test [2] was more than 10 µM.
Consider `C[C@@H](C(=O)Nc1ccc(Cl)c(OC2CCN(C(=O)CCOCCN3CCN(c4cccc5c4C(=O)N(C4CCC(=O)NC4=O)C5=O)CC3)CC2)c1)[C@H]1CC[C@@H](c2ccnc3ccc(F)cc32)CC1` (stereo partly drawn), for which the maximal effect (Emax) in test [1] is less than 10%. Moreover, in test [2], the half-maximal degradation concentration (DC50) was more than 10 µM.
As to `C[C@@H](C(=O)Nc1ccc(Cl)c(OC2CCN(C(=O)CCOCCOCCNc3ccc4c(c3)C(=O)N(C3CCC(=O)NC3=O)C4=O)CC2)c1)[C@H]1CC[C@@H](c2ccnc3ccc(F)cc32)CC1` (stereo partly drawn), the Emax in test [1] is less than 10%. In addition, in test [2], the half-maximal degradation concentration (DC50) was more than 10 µM.
For the compound `C[C@@H](C(=O)Nc1ccc(Cl)c(OC2CCN(C(=O)CN3CCC(CN4CCN(c5cccc6c5C(=O)N(C5CCC(=O)NC5=O)C6=O)CC4)CC3)CC2)c1)[C@H]1CC[C@@H](c2ccnc3ccc(F)cc32)CC1` (stereo partly drawn), the Emax in test [1] was less than 10%. Moreover, the DC50 in test [2] was more than 10 µM.
For `C[C@@H](C(=O)Nc1ccc(OC2CCN(C(=O)CN3CCC(CN4CCN(c5ccc6c(c5)C(=O)N(C5CCC(=O)NC5=O)C6=O)CC4)CC3)CC2)cc1)[C@H]1CC[C@@H](c2ccnc3ccc(F)cc32)CC1` (stereo partly drawn), the Emax in test [1] worked out at 26%. For the same compound, the DC50 in test [2] amounted to 0.34 µM.
Turning to `C[C@@H](C(=O)Nc1ccc(OC2CCN(C(=O)CCOCCN3CCN(c4cccc5c4C(=O)N(C4CCC(=O)NC4=O)C5=O)CC3)CC2)cc1)[C@H]1CC[C@@H](c2ccnc3ccc(F)cc32)CC1` (stereo partly drawn), in test [1], the maximal response (Emax) was less than 10%. In addition, the half-maximal degradation concentration (DC50) in test [2] was more than 10 µM.
For `C[C@@H](C(=O)Nc1ccc(Cl)c(OC2CCN(C(=O)CCOCCOCCNc3cccc4c3C(=O)N(C3CCC(=O)NC3=O)C4=O)CC2)c1)[C@H]1CC[C@@H](c2ccnc3ccc(F)cc32)CC1` (stereo partly drawn), the maximum response (Emax) in test [1] is less than 10%. For the same compound, the half-maximal degradation concentration (DC50) in test [2] is more than 10 µM.
Regarding `C[C@@H](C(=O)Nc1ccc(Cl)c(OC2CCN(C(=O)CN3CCC(CN4CCN(c5ccc6c(c5)C(=O)N(C5CCC(=O)NC5=O)C6=O)CC4)CC3)CC2)c1)[C@H]1CC[C@@H](c2ccnc3ccc(F)cc32)CC1` (stereo partly drawn), in test [1], the Emax came to 48%. In test [2], the DC50 was 0.008 µM.
On the same counts, the results for `C[C@@H](C(=O)Nc1ccc(OC2CCN(C(=O)CN3CCC(CN4CCN(c5cccc6c5C(=O)N(C5CCC(=O)NC5=O)C6=O)CC4)CC3)CC2)cc1)[C@H]1CC[C@@H](c2ccnc3ccc(F)cc32)CC1` (stereo partly drawn) are less than 10% and more than 10 µM.
With `C[C@@H](C(=O)Nc1cccc(OC2CCN(C(=O)CN3CCN(c4ccc5c(c4)C(=O)N(C4CCC(=O)NC4=O)C5=O)CC3)CC2)c1)[C@H]1CC[C@@H](c2ccnc3ccc(F)cc32)CC1` (stereo partly drawn), the maximal response (Emax) in test [1] was less than 10%. Moreover, in test [2], the DC50 was more than 10 µM.
For `C[C@@H](C(=O)Nc1ccc(OC2CCN(C(=O)CCOCCOCCNc3ccc4c(c3)C(=O)N(C3CCC(=O)NC3=O)C4=O)CC2)cc1)[C@H]1CC[C@@H](c2ccnc3ccc(F)cc32)CC1` (stereo partly drawn), the Emax in test [1] is less than 10%. In addition, in test [2], the half-maximal degradation concentration (DC50) was more than 10 µM.
Regarding `C[C@@H](C(=O)Nc1ccc(Cl)c(OC2CCN(C(=O)CN3CCC(N4CCN(c5ccc6c(c5)C(=O)N(C5CCC(=O)NC5=O)C6=O)CC4)CC3)CC2)c1)[C@H]1CC[C@@H](c2ccnc3ccc(F)cc32)CC1` (stereo partly drawn), the Emax in test [1] stood at 51%. Besides, the DC50 in test [2] was 0.007 µM.
